Measured values from ChEMBL document CHEMBL5329185, “Structure-activity relationship studies on vitamin D-based selective SREBP/SCAP inhibitor KK-052” (RSC Med Chem, 2023).
pIC50: −log10 of the molar value. Activity calls are given as the source filed them. The calls are words filed in the database; no cut-off is given here.

Tests used:
CHO-K1 [1] = assay: Downregulation of SCAP protein level in CHO-K1 cells harbouring FLAG-SCAP (1 to 767 residues) at 15 uM measured after 24 hrs by Western blot analysis; type: functional, cell-based; details: Cricetulus griseus
Method in brief: (§1)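 Wild-type CHO-K1 cells or CHO-K1 cells overexpressing FLAG-SCAP(1–767) held in lipid-free medium with 15 μM compound for 24 h. Lysis in RIPA with protease inhibitors, 20 000g spin, BCA protein assay, SDS-PAGE and immunoblot. Endogenous SCAP probed with anti-hamster SCAP, the overexpressed form with anti-FLAG M2, actin as loading control. HRP chemiluminescence detection.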

CHO-K1 [2] = assay: Downregulation of SCAP protein level in wild type CHO-K1 cells at 15 uM measured after 24 hrs by Western blot analysis; type: functional, cell-based; details: Cricetulus griseus; method in brief: as §1
CHO-K1 [3] = assay: Inhibition of SREBP/SCAP (unknown origin) transfected with CHO-K1 cells cotransfected with pSRE-Luc/pAC-beta-gal at 5 uM measured after 24 hrs by Steady-Glo luciferase assay; type: cell-based; details: Homo sapiens
Method in brief: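 CHO-K1 cells transfected with an SRE-controlled luciferase reporter, exposed to compounds at 5 μM in lipid-free medium. 25(OH)D3 tested alongside as control. Luciferase signal reported as mean ± SD.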

[4] = Inhibition of SREBP/SCAP (unknown origin) transfected with CHO-K1 cells cotransfected with pSRE-Luc/pAC-beta-gal measured after 24 hrs by Steady-Glo luciferase assay; type: cell-based; details: CHO-K1, 24 h
Method in brief: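 IC50 taken from a dose-response in CHO-K1 cells transfected with an SRE-driven luciferase reporter. Cells were treated with various compound concentrations in lipid-free medium. Luciferase read-out, mean ± SD.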

[5] = target: T1, Vitamin D3 receptor (Homo sapiens) (UniProt P11473); assay: Activation of VDR (unknown origin) transfected in CHO-K1 cells assessed as luciferase activity at 5 uM measured after 24 hrs by Steady-Glo luciferase assay; type: cell-based; details: filed as activator
T1 sequence (whole entry): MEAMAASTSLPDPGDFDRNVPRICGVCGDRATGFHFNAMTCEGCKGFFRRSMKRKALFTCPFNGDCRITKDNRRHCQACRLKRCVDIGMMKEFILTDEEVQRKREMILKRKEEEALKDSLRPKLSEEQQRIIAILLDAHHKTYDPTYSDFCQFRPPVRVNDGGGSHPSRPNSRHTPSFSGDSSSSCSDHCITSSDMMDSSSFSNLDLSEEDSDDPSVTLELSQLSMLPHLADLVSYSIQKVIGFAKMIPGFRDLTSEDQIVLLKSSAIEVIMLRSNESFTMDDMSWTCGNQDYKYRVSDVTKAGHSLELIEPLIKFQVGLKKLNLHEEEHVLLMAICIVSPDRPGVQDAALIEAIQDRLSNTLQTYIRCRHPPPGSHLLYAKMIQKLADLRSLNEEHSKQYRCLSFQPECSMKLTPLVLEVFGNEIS
Method in brief: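 CHO-K1 cells transfected with a VDRE-driven luciferase reporter, then treated with compounds at 5 μM in lipid-free medium. 25(OH)D3 run in parallel as control, DMSO as negative control. Luciferase read-out, mean ± SD.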

SMILES	Activity (CHO-K1 [1])	Activity (CHO-K1 [2])	inhibition (CHO-K1 [3])	pIC50 [4]	Activity [5]
C=C1CC[C@H](O)C/C1=C/C=C1\CCC[C@]2(C)[C@@H]([C@H](C)CCCC(C)(C)O)CC[C@@H]12	Active	Active	–	–	–
Cc1cccc(-c2nnnn2C/C=C2\CCC[C@]3(C)[C@@H]([C@H](C)CCC(F)(F)C(C)(C)O)CC[C@@H]23)c1	Active	Active	Active	5.85	–
Cc1ccc(-c2nnn(C/C=C3\CCC[C@]4(C)[C@@H]([C@H](C)CCC(F)(F)C(C)(C)O)CC[C@@H]34)n2)cc1	–	–	–	–	Active
C[C@H](CCC(F)(F)C(C)(C)O)[C@H]1CC[C@H]2/C(=C/Cn3nnnc3-c3ccccc3)CCC[C@]12C	Active	Active	–	5.46	–
C[C@H](CCC(F)(F)C(C)(C)O)[C@H]1CC[C@H]2/C(=C/Cn3nnnc3-c3ccc(C(F)(F)F)cc3)CCC[C@]12C	–	–	–	–	Active
C[C@H](CCC(F)(F)C(C)(C)O)[C@H]1CC[C@H]2/C(=C/Cn3nnnc3-c3ccc(Cl)cc3)CCC[C@]12C	–	–	–	–	Active
C[C@H](CCC(F)(F)C(C)(C)O)[C@H]1CC[C@H]2/C(=C/Cn3nnc(-c4ccc(Cl)cc4)n3)CCC[C@]12C	–	–	–	–	Active
C[C@H](CCC(F)(F)C(C)(C)O)[C@H]1CC[C@H]2/C(=C/Cn3nnc(-c4ccc(C(F)(F)F)cc4)n3)CCC[C@]12C	–	–	–	–	Active
Cc1ccc(-c2nnnn2C/C=C2\CCC[C@]3(C)[C@@H]([C@H](C)CCC(F)(F)C(C)(C)O)CC[C@@H]23)cc1	–	–	–	–	Active
C[C@H](CCC(F)(F)C(C)(C)O)[C@H]1CC[C@H]2/C(=C/Cn3nnc(-c4ccccc4Cl)n3)CCC[C@]12C	Active	Active	Active	5.70	–
